ChEMBL document CHEMBL2169868, “Flavone-based novel antidiabetic and antidyslipidemic agents” (J Med Chem, 2012)
Active and inactive are the calls of the source. No cut-off for these calls is given here.

Experiments:
[1] = tested on: Mus musculus; assay: Antidyslipidemic activity in diabetic C57BL/KsJ db/db mouse model assessed as increase in plasma HDL-cholesterol level at 25 mg/kg, po qd for 10 days; assay type: functional
In short: (§1)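 db/db mice (blood glucose 200−350, TG 170−250, cholesterol 170−250, HDL-C 32−40 mg/dL) dosed orally at 25 mg/kg daily for 10 days; retro-orbital blood taken on day 11 for plasma TG, cholesterol and HDL-C (and HDL-C/CHOL ratio); mean % change versus vehicle control, 5 mice per group; Student t test.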

[2] = tested on: Mus musculus; assay: Antihyperglycemic activity in diabetic C57BL/KsJ db/db mouse model assessed as reduction in plasma insulin level in hyperglycemia at 25 mg/kg, po qd for 10 days; assay type: functional; set-up: scale not given: the % may be the effect or the level left
In short: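 db/db mice dosed orally every day for 10 days. On day 11, retro-orbital blood was drawn and plasma insulin measured. Mean % change versus vehicle-treated control, 5 mice per group; Student t test.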

[3] = tested on: Mus musculus; assay: Antidyslipidemic activity in diabetic C57BL/KsJ db/db mouse model assessed as increase in plasma HDL-C/cholesterol ratio at 25 mg/kg, po qd for 10 days; assay type: functional; in short: as §1
[4] = tested on: Mus musculus; assay: Antidyslipidemic activity in diabetic C57BL/KsJ db/db mouse model assessed as reduction in plasma triglyceride level at 25 mg/kg, po qd for 10 days; assay type: functional; set-up: scale not given: the % may be the effect or the level left; in short: as §1
[5] = tested on: Mus musculus; assay: Reduction in body weight in diabetic C57BL/KsJ db/db mouse model in hyperglycemia at 25 mg/kg, po qd for 10 days relative to untreated control; assay type: functional
In short: (§2)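 db/db mice (C57BL/KsJ, 12−18 weeks, 40−50 g, glucose 200−350 mg/dL), housed at 23 ± 2.0 °C on a 12 h light cycle. Oral dosing daily for 10 days. Blood glucose checked each morning through day 9. Body weight recorded daily from day 1 to day 10. Mean % change versus vehicle, 5 mice per group; Student t test.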

[6] = tested on: Mus musculus; assay: Antidyslipidemic activity in diabetic C57BL/KsJ db/db mouse model assessed as reduction in plasma cholesterol level at 25 mg/kg, po qd for 10 days; assay type: functional; set-up: scale not given: the % may be the effect or the level left; in short: as §1
[7] = tested on: Mus musculus; assay: Antihyperglycemic activity in diabetic C57BL/KsJ db/db mouse model assessed as reduction in hyperglycemia at 25 mg/kg, po qd for 10 days; assay type: functional; set-up: scale not given: the % may be the effect or the level left; in short: as §2
[8] = tested on: Mus musculus; assay: Antihyperglycemic activity in diabetic C57BL/KsJ db/db mouse model assessed as improvement in glucose tolerance in hyperglycemia at 25 mg/kg, po qd for 10 days; assay type: functional
In short: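 Male/female C57BL/KsJ db/db mice, 12−18 weeks, 40−50 g, selected for glucose 200−350 mg/dL. Oral dosing daily for 10 days. OGTT on day 10 after an overnight fast: compound at −30 min, then 3 g/kg oral glucose at 0 min. Glucose read at 30, 60, 90 and 120 min. AUC taken versus vehicle, 5 mice per group.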

[9] = tested on: Rattus norvegicus; assay: Antihyperlipidemic activity in Triton-induced dyslipidemic Wistar rat model assessed as reduction in cholesterol level at 100 mg/kg, po; assay type: functional; set-up: scale not given: the % may be the effect or the level left
In short: (§3)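 Male Wistar rats, 8−10 weeks, about 160 g, fed normal pellet diet. Triton X-100 given at 400 mg/kg ip; compound given orally in 1% gum acacia. Retro-orbital blood taken 18 h after Triton and serum separated at 1500g for 10 min. TG and cholesterol measured by kit. Mean % change versus dyslipidemic control, 5 animals.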

[10] = tested on: Syrian golden hamster; assay: Antidyslipidemic activity in high fructose and high-fat diet fed dyslipidemic Syrian golden hamster model assessed as increase in HDL-cholesterol level at 30 mg/kg/day, po for 7 day, po; assay type: functional, Mesocricetus auratus
In short: (§4)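 Syrian golden hamsters fed high-fructose high-fat diet; oral dosing in 1% gum acacia at 10, 30, 100 mg/kg (or 25 mg/kg) for 7 days, sham control given vehicle; plasma TG, cholesterol, LDL-C, HDL-C, glycerol and NEFA (kits), lipoprotein lipase activity and body weight; % change versus HFD control, six hamsters per group.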

[11] = tested on: Syrian golden hamster; assay: Antidyslipidemic activity in high fructose and high-fat diet fed dyslipidemic Syrian golden hamster model assessed as reduction in body weight at 25 mg/kg/day for 7 days; assay type: functional, Mesocricetus auratus; set-up: scale not given: the % may be the effect or the level left; in short: as §4
[12] = tested on: Syrian golden hamster; assay: Antidyslipidemic activity in high fructose and high-fat diet fed dyslipidemic Syrian golden hamster model assessed as reduction in triglyceride level at 30 mg/kg/day, po for 7 day, po; assay type: functional, Mesocricetus auratus; set-up: scale not given: the % may be the effect or the level left
In short: (§5)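 HFD-fed Syrian golden hamsters, six per group, fed a high-fructose diet. Oral dosing in 1% gum acacia for 7 days. Sham group received vehicle. Plasma TG was measured and body weight tracked. Results given as % change versus HFD control.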

[13] = tested on: Syrian golden hamster; assay: Antidyslipidemic activity in high fructose and high-fat diet fed dyslipidemic Syrian golden hamster model assessed as reduction in LDL-cholesterol level at 100 mg/kg/day for 7 days; assay type: functional, Mesocricetus auratus; set-up: scale not given: the % may be the effect or the level left; in short: as §4
[14] = tested on: Rattus norvegicus; assay: Antidiabetic activity in sucrose challenged streptozotocin-induced diabetic Sprague-Dawley rat model assessed as reduction in glucose levels at 100 mg/kg, po measured after 5 hrs; assay type: functional; set-up: scale not given: the % may be the effect or the level left
[15] = tested on: Syrian golden hamster; assay: Antidyslipidemic activity in high fructose and high-fat diet fed dyslipidemic Syrian golden hamster model assessed as reduction in body weight at 100 mg/kg/day for 7 days; assay type: functional, organism-based; conditions: Mesocricetus auratus; in short: as §4
[16] = tested on: Syrian golden hamster; assay: Antidyslipidemic activity in high fructose and high-fat diet fed dyslipidemic Syrian golden hamster model assessed as reduction in glycerol level at 30 mg/kg/day, po for 7 day, po; assay type: functional, Mesocricetus auratus; set-up: scale not given: the % may be the effect or the level left; in short: as §4
[17] = tested on: Syrian golden hamster; assay: Antidyslipidemic activity in high fructose and high-fat diet fed dyslipidemic Syrian golden hamster model assessed as reduction in LDL-cholesterol level at 30 mg/kg/day, po for 7 day, po; assay type: functional, Mesocricetus auratus; set-up: scale not given: the % may be the effect or the level left; in short: as §4
[18] = tested on: Rattus norvegicus; assay: Antihyperlipidemic activity in Triton-induced dyslipidemic Wistar rat model assessed as reduction in triglyceride level at 100 mg/kg, po; assay type: functional; set-up: scale not given: the % may be the effect or the level left; in short: as §3
[19] = tested on: Syrian golden hamster; assay: Antidyslipidemic activity in high fructose and high-fat diet fed dyslipidemic Syrian golden hamster model assessed as reduction in triglyceride level at 100 mg/kg/day for 7 days; assay type: functional, Mesocricetus auratus; set-up: scale not given: the % may be the effect or the level left; in short: as §4
[20] = tested on: Rattus norvegicus; assay: Antihyperlipidemic activity in Triton-induced dyslipidemic Wistar rat model assessed as reduction in phospholipid level at 100 mg/kg, po; assay type: functional; set-up: scale not given: the % may be the effect or the level left; in short: as §3
[21] = tested on: Syrian golden hamster; assay: Antidyslipidemic activity in high fructose and high-fat diet fed dyslipidemic Syrian golden hamster model assessed as increase in lipoprotein lipase level at 30 mg/kg/day, po for 7 day, po; assay type: functional, Mesocricetus auratus; in short: as §4
[22] = tested on: Rattus norvegicus; assay: Antidiabetic activity in sucrose loaded Wistar rat model assessed as reduction in glucose levels at 100 mg/kg, po; assay type: functional; set-up: scale not given: the % may be the effect or the level left
[23] = tested on: Syrian golden hamster; assay: Antidyslipidemic activity in high fructose and high-fat diet fed dyslipidemic Syrian golden hamster model assessed as reduction in LDL-cholesterol level at 25 mg/kg/day for 7 days; assay type: functional, Mesocricetus auratus; set-up: scale not given: the % may be the effect or the level left; in short: as §4
[24] = tested on: Syrian golden hamster; assay: Antidyslipidemic activity in high fructose and high-fat diet fed dyslipidemic Syrian golden hamster model assessed as reduction in triglyceride level at 25 mg/kg/day for 7 days; assay type: functional, Mesocricetus auratus; set-up: scale not given: the % may be the effect or the level left; in short: as §5
[25] = tested on: Rattus norvegicus; assay: Antidiabetic activity in sucrose challenged streptozotocin-induced diabetic Sprague-Dawley rat model assessed as reduction in glucose levels at 100 mg/kg, po measured after 24 hrs; assay type: functional
[26] = tested on: Syrian golden hamster; assay: Antidyslipidemic activity in high fructose and high-fat diet fed dyslipidemic Syrian golden hamster model assessed as reduction in NEFA level at 30 mg/kg/day, po for 7 day, po; assay type: functional, Mesocricetus auratus; set-up: scale not given: the % may be the effect or the level left; in short: as §4
[27] = tested on: Syrian golden hamster; assay: Reduction in body weight in high fructose and high-fat diet fed dyslipidemic Syrian golden hamster model at 30 mg/kg/day, po for 7 days; assay type: functional, Mesocricetus auratus; set-up: scale not given: the % may be the effect or the level left; in short: as §5
[28] = tested on: Syrian golden hamster; assay: Antidyslipidemic activity in high fructose and high-fat diet fed dyslipidemic Syrian golden hamster model assessed as reduction in cholesterol level at 100 mg/kg/day for 7 days; assay type: functional, Mesocricetus auratus; set-up: scale not given: the % may be the effect or the level left
[29] = tested on: Syrian golden hamster; assay: Antidyslipidemic activity in high fructose and high-fat diet fed dyslipidemic Syrian golden hamster model assessed as increase in HDL-cholesterol level at 100 mg/kg/day for 7 days; assay type: functional, Mesocricetus auratus
[30] = tested on: Syrian golden hamster; assay: Antidyslipidemic activity in high fructose and high-fat diet fed dyslipidemic Syrian golden hamster model assessed as reduction in cholesterol level at 25 mg/kg/day for 7 days; assay type: functional, Mesocricetus auratus; set-up: scale not given: the % may be the effect or the level left
[31] = tested on: Syrian golden hamster; assay: Antidyslipidemic activity in high fructose and high-fat diet fed dyslipidemic Syrian golden hamster model assessed as increase in HDL-cholesterol level at 25 mg/kg/day for 7 days; assay type: functional, Mesocricetus auratus

SMILES: CC(C)NC[C@@H](O)COc1ccc2c(=O)cc(-c3cc(O)cc(O)c3)oc2c1
- Activity [1]: 3.59%
- Activity [2]: 9.1%
- Percent increase in HDL-C/cholesterol ratio vs vehicle [3]: 16.6
- Activity [4]: 14.1%
- Activity [5]: inactive
- Activity [6]: 11.2%
- Activity [7]: 28.2%
- Activity [8]: 22.4%

SMILES: CC(C)OC(=O)C(C)(C)Oc1ccc(C(=O)c2ccc(Cl)cc2)cc1 [FENOFIBRATE]
- Activity [9]: 18.9%
- Activity [10]: 9.68%
- Activity [11]: 6.78%
- Activity [12]: 30.2%
- Activity [13]: 56.3%
- Activity [14]: 1.47%
- Activity [15]: Active
- Activity [16]: 22.1%
- Activity [17]: 32.3%
- Activity [18]: 32.9%
- Activity [19]: 53.4%
- Activity [20]: 30.3%
- Activity [21]: 24.7%
- Activity [22]: 6.43%
- Activity [23]: 26.8%
- Activity [24]: 25.5%
- Activity [25]: inactive
- Activity [26]: 22.2%
- Activity [27]: 10.2%

SMILES: CN(CCOc1ccc(CC2SC(=O)NC2=O)cc1)c1ccccn1 (configuration not stated) [ROSIGLITAZONE]
- Activity [1]: 6.98%
- Activity [2]: 40.5%
- Percent increase in HDL-C/cholesterol ratio vs vehicle [3]: 108.7
- Activity [4]: 24.5%
- Activity [5]: -18.3%
- Activity [6]: 32.6%
- Activity [7]: 54.3%
- Activity [8]: 49.5%

SMILES: CC(C)NCC(O)COc1ccc2c(=O)cc(-c3cc(O)cc(O)c3)oc2c1 (racemic)
- Activity [28]: 13.8%
- Activity [9]: 32%
- Activity [1]: 11.8%
- Activity [2]: 22.3%
- Activity [13]: 47.7%
- Percent increase in HDL-C/cholesterol ratio vs vehicle [3]: 32.1
- Activity [4]: 14.2%
- Activity [15]: Active
- Activity [18]: 32%
- Activity [5]: inactive
- Activity [6]: 15.3%
- Activity [19]: 48.9%
- Activity [20]: 28%
- Activity [29]: 14.9%
- Activity [7]: 39.5%
- Activity [8]: 33.2%
- Activity [22]: 29%

SMILES: CC(C)(C)NC[C@@H](O)COc1ccc2c(=O)cc(-c3cc(OCc4ccccc4)cc(OCc4ccccc4)c3)oc2c1
- Activity [11]: 3.73%
- Activity [1]: 8.3%
- Activity [2]: 18%
- Percent increase in HDL-C/cholesterol ratio vs vehicle [3]: 28.8
- Activity [4]: 14.1%
- Activity [5]: inactive
- Activity [6]: 15.9%
- Activity [30]: 5.52%
- Activity [7]: 34.1%
- Activity [8]: 33.3%
- Activity [23]: 9.78%
- Activity [24]: 8.4%
- Activity [31]: 7.08%

SMILES: CC(C)NCC(O)COc1ccc2c(=O)cc(-c3ccc(OCc4ccccc4)c(OCc4ccccc4)c3)oc2c1 (configuration not stated)
- Activity [9]: 16%
- Activity [14]: 12.4%
- Activity [18]: 14%
- Activity [20]: 5%
- Activity [22]: 17.9%
- Activity [25]: 2.34%

SMILES: CC(C)(C)NCC(O)COc1ccc2c(=O)cc(-c3cc(OCc4ccccc4Cl)cc(OCc4ccccc4Cl)c3)oc2c1 (configuration not stated)
- Activity [9]: 12.5%
- Activity [14]: 7.48%
- Activity [18]: 18.7%
- Activity [20]: 11.3%
- Activity [22]: 14.8%
- Activity [25]: inactive
